In brackets after ≈: the same amount, converted by molar mass.
How the values were obtained:
Nakaseomyces glabratus [1] = experiment: Antifungal activity against Candida glabrata 20/I after 48 hrs; assay type: functional
Method in brief: (§1)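 Modified NCCLS M27-A broth microdilution with clinical isolates subcultured on Sabouraud dextrose agar. Suspensions diluted 1:50 in RPMI 1640 to give a final inoculum of 0.5–2.5×10³ CFU/mL for yeasts or 0.5–5×10⁴ CFU/mL for molds. The RPMI had L-glutamine, no bicarbonate, and 0.165 M MOPS to pH 7.0. Twofold dilutions from 250 to 0.49. Plates held at 35 °C, humid, without agitation. MIC is the lowest concentration giving ≥80% inhibition versus drug-free control, read at 24 and 48 h.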

Candida albicans [2] = experiment: Antifungal activity against Candida albicans ATCC 44859 after 24 hrs; assay type: functional; conditions: ATCC 44859, 24 h; method in brief: as §1
Lichtheimia corymbifera [3] = experiment: Antifungal activity against Absidia corymbifera 272 after 24 hrs; assay type: functional; method in brief: as §1
Trichophyton benhamiae [4] = experiment: Antifungal activity against Trichophyton mentagrophytes 445 after 72 hrs; assay type: functional, Arthroderma benhamiae
Method in brief: (§2)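 Same modified M27-A microdilution with the mold inoculum of 0.5–5×10⁴ CFU/mL. Medium was RPMI 1640 with L-glutamine, no bicarbonate, and 0.165 M MOPS at pH 7.0. Twofold dilutions from 250 to 0.49. Incubated at 35 °C in a humid atmosphere.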

[5] = test system: Mycobacterium tuberculosis; experiment: Antimicrobial activity against Mycobacterium tuberculosis My 331/88 after 21 days; assay type: functional; conditions: 504 h
Trichosporon beigelii [6] = experiment: Antifungal activity against Trichosporon beigelii 1188 after 48 hrs; assay type: functional; method in brief: as §1
Candida albicans [7] = experiment: Antifungal activity against Candida albicans ATCC 44859 after 48 hrs; assay type: functional; conditions: ATCC 44859, 48 h; method in brief: as §1
Trichosporon beigelii [8] = experiment: Antifungal activity against Trichosporon beigelii 1188 after 24 hrs; assay type: functional; method in brief: as §1
Lichtheimia corymbifera [9] = experiment: Antifungal activity against Absidia corymbifera 272 after 48 hrs; assay type: functional; method in brief: as §1
K562 = experiment: Antiproliferative activity against human K562 cells after 72 hrs; assay type: functional; conditions: K562, 72 h
Method in brief: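 About 10,000 suspension cells per well in RPMI 1640 with 10% heat-inactivated FBS and penicillin/streptomycin, without HEPES. Exposed to 10 concentrations for 72 h at 37 °C in humidified 5% CO₂. Wells diluted 1:50 in CASYTON and counted electronically, each result the mean of three successive counts. GI50 is where the concentration–response curve crosses 50% of control cell count.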

[10] = test system: Mycobacterium tuberculosis; experiment: Antimicrobial activity against Mycobacterium tuberculosis My 331/88 after 14 days; assay type: functional; conditions: 336 h
Candida tropicalis [11] = experiment: Antifungal activity against Candida tropicalis 156 after 48 hrs; assay type: functional; method in brief: as §1
HeLa = experiment: Cytotoxicity against human HeLa cells after 72 hrs; assay type: functional; conditions: for CC50: Homo sapiens, HeLa, 72 h
Method in brief: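 About 10,000 cells per well in RPMI 1640 were preincubated 48 h without compound. The 10 test concentrations were then applied onto the monolayers and incubated 72 h at 37 °C in humidified 5% CO₂. Monolayers fixed with glutaraldehyde, stained with 0.05% methylene blue, and eluted with 0.33 N HCl; optical density measured at 630 nm.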

Aspergillus fumigatus [12] = experiment: Antifungal activity against Aspergillus fumigatus 231 after 24 hrs; assay type: functional; method in brief: as §1
Mycobacterium kansasii [13] = experiment: Antimicrobial activity against Mycobacterium kansasii My 235/80 after 21 days; assay type: functional; conditions: 504 h
Method in brief: (§3)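 Run in Šula semisynthetic liquid medium containing bovine serum. Compounds added as DMSO solutions at final concentrations of […]. Each strain was also inoculated onto Löwenstein–Jensen medium to control inoculum sterility and growth.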

Mycobacterium kansasii [14] = experiment: Antimicrobial activity against Mycobacterium kansasii My 235/80 after 14 days; assay type: functional; conditions: 336 h; method in brief: as §3
Pichia kudriavzevii [15] = experiment: Antifungal activity against Candida krusei E28 after 24 hrs; assay type: functional; method in brief: as §1
Mycobacterium avium [16] = experiment: Antimicrobial activity against Mycobacterium avium My 330/88 after 14 days; assay type: functional; conditions: 336 h
Candida tropicalis [17] = experiment: Antifungal activity against Candida tropicalis 156 after 24 hrs; assay type: functional; method in brief: as §1
L929 = experiment: Antiproliferative activity against mouse L929 cells after 72 hrs; assay type: functional; conditions: L929, 72 h
Method in brief: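 About 10,000 adherent cells per well in RPMI 1640 with 10% heat-inactivated FBS and penicillin/streptomycin, without HEPES. Exposed to 10 concentrations for 72 h at 37 °C in humidified 5% CO₂. Monolayers fixed with glutaraldehyde, stained 15 min with 0.05% methylene blue, and eluted with 0.33 N HCl; OD read at 630 nm. GI50 derived from dose–response curves relative to control.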

Aspergillus fumigatus [18] = experiment: Antifungal activity against Aspergillus fumigatus 231 after 48 hrs; assay type: functional; method in brief: as §1
Trichophyton benhamiae [19] = experiment: Antifungal activity against Trichophyton mentagrophytes 445 after 120 hrs; assay type: functional, Arthroderma benhamiae; method in brief: as §2
Pichia kudriavzevii [20] = experiment: Antifungal activity against Candida krusei E28 after 48 hrs; assay type: functional; method in brief: as §1
Nakaseomyces glabratus [21] = experiment: Antifungal activity against Candida glabrata 20/I after 24 hrs; assay type: functional; method in brief: as §1
Mycobacterium kansasii [22] = experiment: Antimicrobial activity against Mycobacterium kansasii My 6509/96 after 7 days; assay type: functional; conditions: 168 h; method in brief: as §3
Mycobacterium kansasii [23] = experiment: Antimicrobial activity against Mycobacterium kansasii My 6509/96 after 14 days; assay type: functional; conditions: 336 h; method in brief: as §3
Mycobacterium kansasii [24] = experiment: Antimicrobial activity against Mycobacterium kansasii My 6509/96 after 21 days; assay type: functional; conditions: 504 h; method in brief: as §3
Mycobacterium kansasii [25] = experiment: Antimicrobial activity against Mycobacterium kansasii My 235/80 after 7 days; assay type: functional; conditions: 168 h; method in brief: as §3
Mycobacterium avium [26] = experiment: Antimicrobial activity against Mycobacterium avium My 330/88 after 21 days; assay type: functional; conditions: 504 h

SMILES	MIC (Nakaseomyces glabratus [1])	MIC (Candida albicans [2])	MIC (Lichtheimia corymbifera [3])	MIC (Trichosporon beigelii [6])	MIC (Candida albicans [7])	MIC (Trichosporon beigelii [8])	MIC (Lichtheimia corymbifera [9])	GI50 (K562)	MIC [10]	MIC (Candida tropicalis [11])	CC10 (HeLa)	CC50 (HeLa)	MIC (Aspergillus fumigatus [12])	MIC (Mycobacterium kansasii [14])	MIC (Pichia kudriavzevii [15])	MIC (Candida tropicalis [17])	GI50 (L929)	MIC (Aspergillus fumigatus [18])	MIC (Pichia kudriavzevii [20])	MIC (Nakaseomyces glabratus [21])	other results
Cc1ccc(-n2nnnc2SCCCCCCCOc2ccc3c(c2)CC[C@@H]2[C@@H]3CC[C@]3(C)C(=O)CC[C@@H]23)cc1	> 250 µM	> 250 µM	> 250 µM	> 250 µM	> 250 µM	> 250 µM	> 250 µM	> 50 µg/mL	500 µM (≈ 279 µg/mL)	> 250 µM	28.7 µg/mL (≈ 51.4 µM)	> 50 µg/mL	250 µM (≈ 140 µg/mL)	> 500 µM	> 250 µM	> 250 µM	> 50 µg/mL	> 250 µM	> 250 µM	> 250 µM	MIC (Trichophyton benhamiae [4]): > 250 µM; MIC [5]: > 500 µM; MIC (Mycobacterium kansasii [13]): > 500 µM; MIC (Mycobacterium avium [16]): > 500 µM; MIC (Trichophyton benhamiae [19]): > 250 µM
C[C@]12CC[C@@H]3c4ccc(OCCCCCCCSc5nnnn5-c5ccc(Cl)cc5)cc4CC[C@H]3[C@@H]1CCC2=O	> 250 µM	> 250 µM	> 250 µM	> 250 µM	> 250 µM	> 250 µM	> 250 µM	> 50 µg/mL		> 250 µM	50 µg/mL (≈ 86.3 µM)	> 50 µg/mL	250 µM (≈ 145 µg/mL)		> 250 µM	> 250 µM	> 50 µg/mL	> 250 µM	> 250 µM	> 250 µM	MIC (Trichophyton benhamiae [4]): > 250 µM; MIC (Trichophyton benhamiae [19]): > 250 µM
Cc1ccc(-n2nnnc2S)cc1								42.8 µg/mL (≈ 223 µM)	500 µM (≈ 96.1 µg/mL)		33 µg/mL (≈ 172 µM)	> 50 µg/mL		> 500 µM			> 50 µg/mL				MIC (Mycobacterium kansasii [22]): 500 µM (≈ 96.1 µg/mL); MIC [5]: > 500 µM; MIC (Mycobacterium kansasii [23]): 500 µM (≈ 96.1 µg/mL); MIC (Mycobacterium kansasii [24]): > 500 µM; MIC (Mycobacterium kansasii [25]): 500 µM (≈ 96.1 µg/mL); MIC (Mycobacterium kansasii [13]): > 500 µM; MIC (Mycobacterium avium [16]): 500 µM (≈ 96.1 µg/mL); MIC (Mycobacterium avium [26]): > 500 µM
Sc1nnnn1-c1ccc(Cl)cc1								42.6 µg/mL (≈ 200 µM)	500 µM (≈ 106 µg/mL)		26.4 µg/mL (≈ 124 µM)	48.9 µg/mL (≈ 230 µM)		> 500 µM			> 50 µg/mL				MIC (Mycobacterium kansasii [22]): 250 µM (≈ 53.2 µg/mL); MIC [5]: > 500 µM; MIC (Mycobacterium kansasii [23]): 500 µM (≈ 106 µg/mL); MIC (Mycobacterium kansasii [24]): > 500 µM; MIC (Mycobacterium kansasii [25]): 500 µM (≈ 106 µg/mL); MIC (Mycobacterium kansasii [13]): > 500 µM; MIC (Mycobacterium avium [16]): > 500 µM; MIC (Mycobacterium avium [26]): > 500 µM
C[C@@H]1[C@H](O)[C@@H](C)/C=C/C=C/C=C/C=C/C=C/C=C/C=C/[C@H](O[C@@H]2O[C@H](C)[C@@H](O)[C@H](N)[C@@H]2O)C[C@@H]2O[C@](O)(C[C@@H](O)C[C@@H](O)[C@H](O)CC[C@@H](O)C[C@@H](O)CC(=O)O[C@H]1C)C[C@H](O)[C@H]2C(=O)O [AMPHOTERICIN B]	0.14 µM (≈ 0.129 µg/mL)	0.02 µM (≈ 0.0185 µg/mL)	1.08 µM (≈ 0.998 µg/mL)	2.16 µM (≈ 2 µg/mL)	0.07 µM (≈ 0.0647 µg/mL)	1.08 µM (≈ 0.998 µg/mL)	2.16 µM (≈ 2 µg/mL)			0.07 µM (≈ 0.0647 µg/mL)			0.27 µM (≈ 0.25 µg/mL)		0.14 µM (≈ 0.129 µg/mL)	0.07 µM (≈ 0.0647 µg/mL)		0.27 µM (≈ 0.25 µg/mL)	0.14 µM (≈ 0.129 µg/mL)	0.04 µM (≈ 0.037 µg/mL)	
C[C@]12CC[C@@H]3c4ccc(OCCCCCCCSc5nnnn5-c5ccccc5)cc4CC[C@H]3[C@@H]1CCC2=O	> 250 µM	> 250 µM	> 250 µM	> 250 µM	> 250 µM	> 250 µM	> 250 µM	> 50 µg/mL	> 500 µM	> 250 µM	20.3 µg/mL (≈ 37.3 µM)	> 50 µg/mL	250 µM (≈ 136 µg/mL)	> 500 µM	> 250 µM	> 250 µM	> 50 µg/mL	> 250 µM	> 250 µM	> 250 µM	MIC (Trichophyton benhamiae [4]): > 250 µM; MIC [5]: > 500 µM; MIC (Mycobacterium kansasii [24]): > 500 µM; MIC (Mycobacterium kansasii [13]): > 500 µM; MIC (Trichophyton benhamiae [19]): > 250 µM
Clc1ccc(-n2nnnc2SCc2ccccc2)cc1	> 250 µM	> 250 µM	> 250 µM	> 250 µM	> 250 µM	> 250 µM	> 250 µM	> 50 µg/mL	16 µM (≈ 4.84 µg/mL)	> 250 µM	5 µg/mL (≈ 16.5 µM)	50 µg/mL (≈ 165 µM)	62.5 µM (≈ 18.9 µg/mL)	32 µM (≈ 9.69 µg/mL)	> 250 µM	> 250 µM	16.7 µg/mL (≈ 55.2 µM)	62.5 µM (≈ 18.9 µg/mL)	> 250 µM	> 250 µM	MIC (Mycobacterium kansasii [22]): 16 µM (≈ 4.84 µg/mL); MIC (Trichophyton benhamiae [4]): 31.3 µM (≈ 9.48 µg/mL); MIC (Mycobacterium kansasii [23]): 16 µM (≈ 4.84 µg/mL); MIC (Mycobacterium kansasii [25]): 16 µM (≈ 4.84 µg/mL); MIC (Mycobacterium avium [16]): 62.5 µM (≈ 18.9 µg/mL); MIC (Trichophyton benhamiae [19]): 62.5 µM (≈ 18.9 µg/mL)

Source: ChEMBL document CHEMBL1143019, “Hybrid molecules of estrone: new compounds with potential antibacterial, antifungal, and antiproliferative activities” (2007)
